# Bioassay records (PubChem BioAssay)
# Arbovirus anti: antivirals against arbovirus infection, primary screen, cell-based, full library, 10K replicate subset; arbovirus infection cell-based antiviral screen; inhibition, % at 10 µM; hit rate 0.37% among 200,000; AID 1251, 2008; in the data active = inhibition above about 30%
# ABCG2 inh: ABCG2 efflux pump inhibitors, primary screen, multiplex with ABCB1, IgMXP3 cells, flow cytometry | hit rate 0.1% among 190,000 | Broad substrate specificity ATP-binding cassette transporter ABCG2 (Homo sapiens), Q9UNQ0 | inhibition, % at 6.6 µM | AID 1325, 2008 | JC-1 efflux;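 active = inhibition above 80%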;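 note: 0% = DMSO and 100% = nicardipine control wells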
# Target sequence (Q9UNQ0 whole entry, looked up): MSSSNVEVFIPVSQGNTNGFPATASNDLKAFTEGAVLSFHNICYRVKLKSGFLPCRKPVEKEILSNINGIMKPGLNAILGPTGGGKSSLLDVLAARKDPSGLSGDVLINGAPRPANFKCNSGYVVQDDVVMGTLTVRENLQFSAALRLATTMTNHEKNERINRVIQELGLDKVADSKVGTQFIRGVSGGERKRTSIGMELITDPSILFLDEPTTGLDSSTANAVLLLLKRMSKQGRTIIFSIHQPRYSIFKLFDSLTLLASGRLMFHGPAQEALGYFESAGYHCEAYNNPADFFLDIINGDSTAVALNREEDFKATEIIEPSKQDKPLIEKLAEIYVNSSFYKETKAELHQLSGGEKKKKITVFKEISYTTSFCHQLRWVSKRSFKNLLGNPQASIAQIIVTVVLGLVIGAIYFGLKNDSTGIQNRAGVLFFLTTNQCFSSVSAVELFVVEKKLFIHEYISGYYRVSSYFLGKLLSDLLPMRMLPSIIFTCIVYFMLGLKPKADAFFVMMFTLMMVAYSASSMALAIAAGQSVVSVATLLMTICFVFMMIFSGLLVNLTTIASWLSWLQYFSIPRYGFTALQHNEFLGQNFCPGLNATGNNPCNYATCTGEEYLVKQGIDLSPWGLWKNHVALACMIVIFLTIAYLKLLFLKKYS
#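 Test system: IgMXP3 (ABCG2) plus far-red-tagged CCRF-Adr (ABCB1) cells / Amount: 3 million cells/mL in well / Reagent: JC-1 transporter substrate / Timing: 10 min compound exposure, 25 °C / Signal: flow cytometry, 530 nm JC-1 signal / Read-out: percent efflux inhibition, scaled nicardipine 100% to DMSO 0% / Benchmarks: nicardipine as high control, DMSO as low control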
# bCat nuc transl: modulators of beta-catenin nuclear translocation, primary screen, imaging, HeLa cells, immunofluorescence, high-content | hit rate 0.3% among 190,000 | nuclear translocation activity, % at 5 µM | AID 1665, 2009;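 active = nuclear translocation activity above 50% at 5 µM, with a well cell count of 50 or more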;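 note: per-cell ratio of nuclear to cytoplasmic median beta-catenin stain intensity; plate controls were DMSO negative control for no effect and GSK-3 inhibitor IX positive control for full effect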
#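 Technique: fluorescence imaging of beta-catenin antibody stain plus DAPI / Material: human HeLa cell line / Incubation: compound treatment 24 h, 37°C, 5% CO2 / Read-out basis: % activation of per-cell nuclear versus cytoplasmic median beta-catenin signal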
# Autophagy HCS: autophagy modulators in MEF cells, primary screen, imaging, high-content, MEF GFP-LC3; MEF GFP-LC3 puncta imaging; test concentration mostly 10 µM; AID 463193, 2010; hit rate 0.98% among 190,000; calls only at 10 µM (by protocol);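 active = percentage of spot-positive cells more than 3 SD above its plate mean, without a fluorescence outlier flag or 80% toxicity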;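 note: spot-positive cell cutoff set from DMSO-treated cells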
# MT stabilize HCS: microtubule stabilizers in HeLa cells, primary screen, imaging, high-content imaging; HeLa tubulin immunostaining HCS, 24 h; share of cells brighter than vehicle mean+2SD; % tubulin-high responders, % at 10 µM; hit rate 0.83% among 200,000; AID 2205, 2009;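 active = plate Z-score above 3 for both tubulin-high and condensed-nucleus cell shares, with cell loss under 80%, at 10 µM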;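 note: anti alpha tubulin signal scored within the nucleus-defined area of each cell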
# ABCB1 inh: ABCB1 efflux pump inhibitors, primary screen, cell-based, multiplex, flow cytometry, ABCG2 counter-screen | hit rate 0.067% among 190,000 | inhibition, % at 6.6 µM | AID 1326, 2008 | CCRF-Adr cells, JC-1 efflux; in the data active = inhibition above about 40%;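 note: 0% = vehicle and 100% = reference inhibitor; higher value means more JC-1 retained so stronger ABCB1 efflux block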
# The depositor's hits bear a star; i = inactive; ? = inconclusive; / = no result shown; + = active, no number. Shown are actives, neighbours in structure and some others; about 2.1% of the full set was active somewhere.
SMILES,Arbovirus anti,ABCG2 inh,bCat nuc transl,Autophagy HCS,MT stabilize HCS,ABCB1 inh
C(=C\c1ccccc1)/C=N/Nc1nc2ccccc2[nH]1,1.2,-0.2,20.8,i,12.9*,-0.3
Cc1ccccc1NS(=O)(=O)c1ccc(N2CCCC2=O)cc1,-16.0,0.9,100.2*,i,37.0*,0.2
COc1ccc(OC)c(/C=N\NC(=O)CC(=O)NCCc2ccccc2)c1,31.4*,2.2,-2.0,i,2.0,0.4
CCN(CC)CCOC(=O)c1ccc(NC(=O)c2ccc(Cl)c(S(=O)(=O)N3CCCCCC3)c2)cc1,3.0,4.7,4.9,i,24.7*,0.3
Cc1ccsc1C1Nc2ccc3ncccc3c2C2=C1C(=O)CC(C)(C)C2 (stereo not given),1.1,3.8,-2.0,i,36.9*,3.4
CC1CCCN(C(=O)c2cccc(S(=O)(=O)Nc3cc(C(F)(F)F)ccc3Cl)c2)C1 (stereo not given),42.0*,0.2,-0.4,i,9.5,0.2
Cc1cc(OCCn2ccnc2)cc(C(C)C)c1,1.9,0.8,1.7,i,1.7,-0.3
COc1ccc(NC(=S)NC(NC(=O)c2ccc(Cl)cc2Cl)C(Cl)(Cl)Cl)c([N+](=O)[O-])c1 (stereo not given),-17.0,-0.3,-4.7,+,2.6,-0.2
CCC(=O)NC(c1ccc(N(C)C)cc1)c1c(O)ccc2ccccc12 (stereo not given),3.2,-0.5,0.4,i,3.1,0.5
CCCCn1c(SCC(=O)Nc2cc(C(F)(F)F)ccc2Cl)nnc1C(CC)N(C)C (stereo not given),5.8,42.1,/,+,2.3,6.0
Cc1ccc(C(=O)c2cc([N+](=O)[O-])ccc2N2CC(C)OC(C)C2)cc1 (stereo not given),-12.3,24.1,-1.6,i,19.8,1.0
COc1ccc(OC)c(NS(=O)(=O)c2ccc(SC)cc2)c1,-0.9,6.5,1.2,i,24.6,1.1
N#C/C(=C\c1cn(-c2ccccc2)nc1-c1cc2ccccc2o1)c1nc2ccccc2[nH]1,-15.2,-5.6,-1.5,+,2.4,-0.9
O=C(CC1(O)C(=O)N(Cc2cccc3ccccc23)c2ccccc21)c1cccnc1 (stereo not given),-3.1,2.6,-2.3,+,2.5,1.4
COc1ccc(C(=O)Nc2sc3c(c2C#N)CCN(C(C)=O)C3)cc1,-12.5,4.8,60.0*,i,14.3*,0.7
COC(=O)c1cc(S(=O)(=O)N(C)C2CCCCC2)oc1C,/,/,-2.5,/,/,/
O=C(Nc1ccccc1N1CCCCC1)c1ccc(-c2ccc(Cl)cc2)o1,-13.2,3.0,64.4*,i,29.3*,0.4
COc1ccc(NC(=O)c2ccccc2NC(=O)CSc2ccc(Cl)cc2)cc1,-17.6,1.0,-0.6,+,1.0,0.1
CCOc1nc(Nc2ccc([N+](=O)[O-])cc2)nc(NC(C)(C)C)n1,-0.7,2.7,4.4,i,1.9,0.3
Cc1nn(-c2ccccc2)c(C)c1/C=N/NC(=O)c1cc(-c2cccc3ccccc23)n[nH]1,-4.0,13.9,-0.3,i,21.1,2.2
CC1=NNC(=O)/C1=C\c1cn(-c2ccccc2)nc1-c1cccs1,-32.3,-9.1,?,i,52.8,-3.5
COc1cccc(/C=N/NC(=O)CC(=O)NCCc2ccccc2)c1OC,0.4,-7.1,/,i,4.1,-2.9
CCOCCOC(=O)NCCCCCCNC(=O)OCCOCC,/,/,-1.3,/,/,/
CCOc1ccc2[nH]c(=O)c(CN(CCO)Cc3nnnn3CCc3ccccc3)cc2c1,6.0,4.7,/,i,0.8,0.1
COc1cc(/C=C(\C#N)c2nc3ccccc3s2)cc([N+](=O)[O-])c1O,36.1*,5.5,-3.0,i,3.3,1.3
SMILES,Arbovirus anti,ABCG2 inh,bCat nuc transl,Autophagy HCS,MT stabilize HCS,ABCB1 inh
CCOC(=O)CSc1cc(CS(C)(=O)=O)nc(-c2ccccn2)n1,8.8,0.3,-2.3,i,2.0,0.3
Brc1ccc(/C=N/Nc2ccc3ccccc3n2)cc1,1.7,2.0,-1.4,i,2.1,0.6
CCCCSCCCNC(=S)Nc1ccccc1C,7.7,5.6,-1.0,i,1.4,0.2
COc1ccc(CCNC(=O)C(=O)NCC2OCCN2S(=O)(=O)c2ccc(Br)cc2)cc1OC (stereo not given),17.0,5.7,0.0,i,5.4,2.2
COc1ccc(-c2nnc3n2N=C(C)CS3)cc1,-2.3,0.8,-0.7,i,2.8,0.1
COc1ccc(OC)c(NS(=O)(=O)c2ccc(Br)s2)c1,-11.9,6.6,-1.3,i,9.6*,0.9
c1ccc(CNc2ncnc3c2cnn3Cc2ccccc2)cc1,-14.9,2.2,-0.5,i,43.7*,0.2
COc1cc(C2C(C(=O)OC(C)C)=C(C)Nc3ncnn32)cc(OC)c1OC (stereo not given),9.7,9.8,/,+,8.3,1.6
CC(=O)NC1=NC(=O)/C(=C/c2cc(C)n(-c3ccc(NC(C)=O)cc3)c2C)S1,-2.5,-2.0,0.1,i,3.4,-0.8
CCNC(=O)c1c(N)sc2c1CCCCC2,0.7,/,-6.8,i,2.6,/
COc1cc(CNCc2cccnc2)ccc1OCc1ccccc1,7.1,3.8,1.4,+,1.6,0.8
COC(=O)c1ccccc1NC(=O)c1cc(-c2ccc(O)cc2)on1,48.1*,2.5,-1.1,i,8.8,0.0
O=C1N=C(N2CCOCC2)S/C1=C/c1ccc(-c2ccccc2Cl)o1,-11.1,1.3,-1.4,i,2.0,0.5
O=C(/C=C/c1cccc([N+](=O)[O-])c1)Nc1cccc(NC(=O)c2ccco2)c1,4.9,-6.0,-1.0,i,2.3,0.3
COc1ccc(OC)c(C2=NOC(C(=O)NCc3cccs3)C2)c1 (stereo not given),-15.6,3.7,-0.7,i,23.1*,1.0
COc1nn(C(C)C(=O)N2N=C(C(F)F)CC2(O)C(F)F)cc1[N+](=O)[O-] (stereo not given),5.8,1.7,-2.6,i,3.1,1.1
Cc1ccc(OCC(O)CNS(=O)(=O)c2ccccc2C(=O)O)cc1 (stereo not given),2.0,4.6,-5.2,i,1.6,1.7
Cc1ccc(-n2c(C)cc(C(=O)COC(=O)c3ccc[nH]c3=O)c2C)cc1C,-2.8,-15.8,-3.4,i,2.1,-0.2
COc1cc(-c2nnc(-c3ccc(S(=O)(=O)c4ccccc4)cc3)o2)cc(OC)c1OC,9.3,4.0,-4.3,i,4.0,0.8
COc1cccc(Cn2c(-c3nonc3N)nc3ccccc32)c1,-21.6,7.6,/,i,50.0*,1.5
O=C(CCSc1nc2ccccc2s1)N/N=C/c1c(O)ccc2ccccc12,-32.4,-8.6,1.7,i,20.6*,-1.4
